Assay [1] in a line: reducers of endogenous Her2 protein level, primary screen, SKBR3 breast tumor cells, AlphaScreen, ATP viability (AID 461).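 As to Her2 level: lower value means less Her2 protein in the cells.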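 As to viability: percent of carrier control wells set as 100% viability.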 As to conditions: 18-24 h, measured here: SKBR3 viability, ATP luminescence, at 10 µM.
The target of assay [2] is Receptor tyrosine-protein kinase erbB-2 (Homo sapiens) (UniProt P04626). Described as above. As to conditions: 18-24 h, at 10 µM, stronger effect = lower value.
Chain of Receptor tyrosine-protein kinase erbB-2 (Homo sapiens) (P04626 whole entry, looked up): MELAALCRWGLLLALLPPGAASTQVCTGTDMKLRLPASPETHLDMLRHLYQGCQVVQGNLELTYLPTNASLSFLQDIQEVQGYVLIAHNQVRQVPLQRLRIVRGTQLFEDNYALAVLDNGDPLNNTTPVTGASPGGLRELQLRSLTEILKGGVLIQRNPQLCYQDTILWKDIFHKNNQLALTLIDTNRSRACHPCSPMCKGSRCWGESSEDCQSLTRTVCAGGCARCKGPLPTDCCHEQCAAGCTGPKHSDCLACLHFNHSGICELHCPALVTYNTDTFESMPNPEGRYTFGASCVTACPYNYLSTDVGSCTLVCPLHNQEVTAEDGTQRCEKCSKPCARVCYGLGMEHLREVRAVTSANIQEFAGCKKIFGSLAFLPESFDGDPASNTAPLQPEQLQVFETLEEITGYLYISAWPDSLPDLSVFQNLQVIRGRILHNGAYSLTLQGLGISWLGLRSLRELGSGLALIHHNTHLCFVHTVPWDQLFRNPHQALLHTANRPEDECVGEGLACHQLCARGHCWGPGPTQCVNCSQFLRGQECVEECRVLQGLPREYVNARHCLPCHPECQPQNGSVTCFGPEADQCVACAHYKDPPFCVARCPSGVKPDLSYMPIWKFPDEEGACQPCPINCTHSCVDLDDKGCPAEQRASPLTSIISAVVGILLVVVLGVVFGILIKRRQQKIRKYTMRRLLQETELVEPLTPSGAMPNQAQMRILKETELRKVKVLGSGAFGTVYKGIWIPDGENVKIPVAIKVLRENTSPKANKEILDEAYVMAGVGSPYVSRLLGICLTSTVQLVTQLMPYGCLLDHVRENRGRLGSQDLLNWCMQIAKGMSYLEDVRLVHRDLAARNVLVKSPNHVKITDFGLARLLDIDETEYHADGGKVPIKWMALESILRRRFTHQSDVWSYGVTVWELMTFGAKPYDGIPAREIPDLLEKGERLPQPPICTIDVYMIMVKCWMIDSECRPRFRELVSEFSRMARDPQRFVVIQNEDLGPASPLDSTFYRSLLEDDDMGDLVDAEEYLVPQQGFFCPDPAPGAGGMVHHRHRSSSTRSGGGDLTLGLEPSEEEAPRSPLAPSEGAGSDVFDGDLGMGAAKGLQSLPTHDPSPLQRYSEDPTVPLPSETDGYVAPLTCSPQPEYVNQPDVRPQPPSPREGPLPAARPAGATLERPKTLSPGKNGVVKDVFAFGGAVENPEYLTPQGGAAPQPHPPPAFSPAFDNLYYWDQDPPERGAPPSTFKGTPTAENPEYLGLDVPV
Assay [3] is described as follows: SK-BR-3 cell growth inhibitors, pilot screen, 24 h, human (AID 572;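 active = viability at or below 10% of carrier control in both of two separate runs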;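 also: compound exposure lasted between 18 and 24 h rather than exactly 24 h; 100% = carrier-treated control wells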). As to conditions: SK-BR-3 viability, CellTiter-Glo luminescence, at 10 µM, stronger effect = lower value.
A short description of assay [4]: HUVEC growth inhibition – cell-based, human, primary screen (AID 575;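 active = viability at or below 30% in both replicate assays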;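 also: 100% = median of untreated cell wells with 0.1% DMSO on each plate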). The note with it: HUVEC proliferation, CellTiter-Glo luminescence, 72 h; at 10 µM; stronger effect = lower value. In outline: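 Material: primary human umbilical vein endothelial cells / Schedule: 72 h exposure, 37 °C, 5% CO2, 30 min RT equilibration / Signal: ATP-based CellTiter-Glo luminescent read / Read-out basis: percent of median DMSO-control luminescence / Control set: 32 DMSO-only cell-control wells (high), 32 MePR drug-control wells (low) per plate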

Assay [5] can be described thus: growth inhibitors of H69AR lung tumor, primary screen, human, duplicate replicates (AID 580;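 active = viability at or under a set limit in both replicates, limit being median viability minus 3 SD, cut at about 48% in these data, passing the limit was not always enough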;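 also: 100% = mean luminescence of untreated wells and 0% = no signal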). As to conditions: H69AR lung tumor cells viability, ATP luminescence, 72 h; at 10 µM; stronger effect = lower value.
A short description of assay [6]: reversal of MRP1-mediated doxorubicin resistance, pilot screen, H69AR cells, doxorubicin co-treatment (AID 601;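 active = viability loss from added drug above about 55%, and viability with drug at most 40%, in both replicates, limit read from the data, passing the limit was not always enough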). The note with it: CellTiter-Glo, 72 h, at 10 µM; for differential viability (reversal): stronger effect = higher value.
The nature of assay [7]: 384-well plate pilot, post-Golgi transport modulator project, inhibition of yeast transport mutant growth (AID 636; in the data active = inhibition above about 31%). As to conditions: absorbance 615 nm, about 18 h, stronger effect = higher value.
Assay [8] can be described thus: growth suppression of yeast trafficking mutant, preliminary HTS, modulators of trafficking downstream of Golgi apparatus project, 1536-format plate, OD 615 nm (AID 637; in the data active = inhibition above about 30%). As to conditions: yeast transport mutant growth, absorbance 615 nm, 18 h; stronger effect = higher value.
Where [9] appears, read: H69AR cells + 2 uM doxorubicin, measured here: viability with 2 uM doxorubicin, stronger effect = lower value.
[10] abbreviates: H69AR cells, compound alone cytotoxicity.

Active and inactive are the calls of the source.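 The calls were made as follows, unless noted: active = Her2 level under about 52% in both replicate screens, with viability over 70% of control (limit read from the data); inconclusive = Her2 under the limit in one screen only, or viability under 70%; inactive = Her2 level above the set limit.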

`CCNS(=O)(=O)c1c(C)cc(N2CCCC2=O)cc1C`: the viability in assay [1] was 95.5%; in assay [3], 95.5% (inactive); in assay [4], 112% (inactive); in assay [5], 98.8% (inactive); in assay [6] (setting [9]), 90.6%; in assay [6] (setting [10]) it was 98.8%. Also, the Her2 level in assay [2] was 109% (inactive). Further, in assay [6] (H69AR cells + 2 uM doxorubicin), the differential viability (reversal) is 8.17% (inactive). The inhibition was -3.87% (inactive) in assay [7] and -1.31% (inactive) in assay [8].

Take `CCNC(=O)c1ccc(NS(=O)(=O)c2ccccc2)cc1`: the viability is 124% in assay [1]; 124% (inactive) in assay [3]; 86.1% (inactive) in assay [4]; 90.5% (inactive) in assay [5]; 92.2% in assay [6] (setting [9]); 90.5% in assay [6] (setting [10]). The Her2 level in assay [2] was 91% (inactive). In assay [6] (H69AR cells + 2 uM doxorubicin), the differential viability (reversal) was -1.69% (inactive). Further, the inhibition in assay [7] is 0% (inactive); in assay [8] it was 4.1% (inactive).

For the compound `CCC(=O)N1CCc2cc(Br)cc(S(=O)(=O)CCC(=O)NCC3CCCO3)c21` (stereo not given), the viability in assay [1] is 118%; in assay [3] it was 118% (inactive); in assay [4] it was 106% (inactive); in assay [5] it was 92.8% (inactive); in assay [6] (setting [9]), 79.4%; in assay [6] (setting [10]) it was 92.8%. Besides, in assay [2], the Her2 level was 90% (inactive). In assay [6] (H69AR cells + 2 uM doxorubicin), the differential viability (reversal) was 13.4% (inactive). Moreover, the results for the inhibition in assay [7] and in assay [8] were -6.35% (inactive) and 6% (inactive), respectively.

Regarding `COCCNS(=O)(=O)c1cc(F)ccc1OC`, the viability in assay [1] is 90%; in assay [3] it was 90% (inactive); in assay [4], 95.1% (inactive); in assay [5], 103% (inactive); in assay [6] (setting [9]) it was 97.6%; in assay [6] (setting [10]), 103%. Further, in assay [2], the Her2 level is 99.5% (inactive). Moreover, in assay [6] (H69AR cells + 2 uM doxorubicin), the differential viability (reversal) is 5.13% (inactive). Also, the inhibition in assay [7] was -4.32% (inactive); in assay [8], -5.74% (inactive).

With `CC(C)CCNC(=O)C(c1cccs1)N(CC1CCCO1)C(=O)Cn1nnc2ccccc21` (stereo not given), the viability in assay [1] is 116%; in assay [3] it was 116% (inactive); in assay [4] it was 96.2% (inactive); in assay [5], 89.8% (inactive); in assay [6] (setting [9]) it was 85.5%; in assay [6] (setting [10]), 89.8%. Also, the Her2 level in assay [2] is 112% (inactive). The differential viability (reversal) in assay [6] (H69AR cells + 2 uM doxorubicin) is 4.32% (inactive). Besides, the inhibition was -5.71% (inactive) in assay [7] and -6.33% (inactive) in assay [8].

As to `O=c1c2ccccc2cnn1-c1nc2ccccc2s1`, the viability in assay [1] was 91%; in assay [3], 91% (inactive); in assay [4], 63.6% (inactive); in assay [5] it was 81.6% (inactive); in assay [6] (setting [9]), 81.4%; in assay [6] (setting [10]), 81.6%. Further, in assay [2], the Her2 level was 73% (inactive). The differential viability (reversal) in assay [6] (H69AR cells + 2 uM doxorubicin) is 0.15% (inactive). Besides, the inhibition was -7.3% (inactive) in assay [7] and -3.33% (inactive) in assay [8].

Regarding `COc1ccc(CCn2c(NCCCN3CCOCC3)nc3c2c(=O)[nH]c(=O)n3C)cc1`, the viability in assay [1] is 84.5%; in assay [3] it was 84.5% (inactive); in assay [4], 76.6% (inactive); in assay [5] it was 87.3% (inactive); in assay [6] (setting [9]), 86.9%; in assay [6] (setting [10]) it was 87.3%. In addition, the Her2 level in assay [2] was 86% (inactive). Moreover, the differential viability (reversal) in assay [6] (H69AR cells + 2 uM doxorubicin) is 0.365% (inactive). Further, the values for the inhibition in assay [7] and in assay [8] were 4.13% (inactive) and 30.3% (active), respectively.

Regarding `Cc1ccc(C(=O)CC2(O)C(=O)N(CN3CCOCC3)c3ccccc32)cc1` (stereo not given), the viability in assay [1] is 100%; in assay [3], 100% (inactive); in assay [4] it was 85.9% (inactive); in assay [5] it was 94.6% (inactive); in assay [6] (setting [9]) it was 99.7%; in assay [6] (setting [10]), 94.6%. In assay [2], the Her2 level was 90.5% (inactive). The differential viability (reversal) in assay [6] (H69AR cells + 2 uM doxorubicin) was -5.11% (inactive). In addition, the figures for the inhibition in assay [7] and in assay [8] were -3.55% (inactive) and -4.83% (inactive), respectively.

As to `CC(C)C(=O)Nc1ccc2c(c1)nc1n2CCSC1`, the viability in assay [1] was 104%; in assay [3], 104% (inactive); in assay [4], 111% (inactive); in assay [5], 95.4% (inactive); in assay [6] (setting [9]) it was 85%; in assay [6] (setting [10]), 95.4%. The Her2 level in assay [2] is 95% (inactive). Besides, the differential viability (reversal) in assay [6] (H69AR cells + 2 uM doxorubicin) is 10.4% (inactive). The inhibition in assay [7] was -0.78% (inactive); in assay [8], -6.83% (inactive).

Consider `O=C(NCCc1ccccn1)c1ccc(COc2ccccc2)o1`, for which the viability in assay [1] is 80%; in assay [3], 80% (inactive); in assay [4] it was 103% (inactive); in assay [5], 102% (inactive); in assay [6] (setting [9]), 95.3%; in assay [6] (setting [10]), 102%. Moreover, the Her2 level in assay [2] is 100% (inactive). Besides, the differential viability (reversal) in assay [6] (H69AR cells + 2 uM doxorubicin) was 6.97% (inactive). The values for the inhibition in assay [7] and in assay [8] were -2.99% (inactive) and 0.33% (inactive), respectively.

For `O=C(NC1CCCC1)C1CC1c1ccccc1` (stereo not given), the viability is 100% in assay [1]; 100% (inactive) in assay [3]; 93.9% (inactive) in assay [4]; 98.3% (inactive) in assay [5]; 101% in assay [6] (setting [9]); 98.3% in assay [6] (setting [10]). In assay [2], the Her2 level was 102% (inactive). Besides, in assay [6] (H69AR cells + 2 uM doxorubicin), the differential viability (reversal) is -2.33% (inactive). The figures for the inhibition in assay [7] and in assay [8] were -6.13% (inactive) and 1.15% (inactive), respectively.

`Cc1ccccc1NC(=O)N1C2CCCC1CC(NC(=O)C1CC1)C2` (stereo not given): the viability is 104% in assay [1]; 104% (inactive) in assay [3]; 94% (inactive) in assay [4]; 104% (inactive) in assay [5]; 93.9% in assay [6] (setting [9]); 104% in assay [6] (setting [10]). In addition, in assay [2], the Her2 level is 95% (inactive). Besides, the differential viability (reversal) in assay [6] (H69AR cells + 2 uM doxorubicin) is 10.3% (inactive). The inhibition is -7.07% (inactive) in assay [7] and 9.02% (inactive) in assay [8].

For `COc1ccccc1N(CC(=O)NCc1ccccc1)S(C)(=O)=O`, the viability was 103% in assay [1]; 103% (inactive) in assay [3]; 106% (inactive) in assay [4]; 97% (inactive) in assay [5]; 93.9% in assay [6] (setting [9]); 97% in assay [6] (setting [10]). The Her2 level in assay [2] was 92.5% (inactive). In addition, the differential viability (reversal) in assay [6] (H69AR cells + 2 uM doxorubicin) is 3.07% (inactive). In addition, the inhibition in assay [7] is -9.19% (inactive); in assay [8] it was -7.33% (inactive).

`CC(=O)Nc1cccc(OCC(O)Cn2cnc3ccccc32)c1` (stereo not given): the viability was 128% in assay [1]; 128% (inactive) in assay [3]; 90% (inactive) in assay [4]; 97.9% (inactive) in assay [5]; 92.7% in assay [6] (setting [9]); 97.9% in assay [6] (setting [10]). Moreover, the Her2 level in assay [2] is 110% (inactive). In addition, the differential viability (reversal) in assay [6] (H69AR cells + 2 uM doxorubicin) is 5.28% (inactive). Besides, the results for the inhibition in assay [7] and in assay [8] were -0.14% (inactive) and 7.14% (inactive), respectively.

`Cn1cnnc1SCC(=O)Nc1sc2c(c1C#N)CCCCC2`: the viability in assay [1] was 86%; in assay [3], 86% (inactive); in assay [4], 73.5% (inactive); in assay [5], 95.2% (inactive); in assay [6] (setting [9]) it was 83.9%; in assay [6] (setting [10]), 95.2%. Further, the Her2 level in assay [2] was 102% (inactive). Also, in assay [6] (H69AR cells + 2 uM doxorubicin), the differential viability (reversal) was 11.4% (inactive). Also, the figures for the inhibition in assay [7] and in assay [8] were 10.1% (inactive) and 27.9% (inactive), respectively.

Regarding `CCOC(=O)N1CCN(C(=O)CN(c2ccc(C)cc2)S(=O)(=O)c2c(C)noc2C)CC1`, the viability was 81.5% in assay [1]; 81.5% (inactive) in assay [3]; 106% (inactive) in assay [4]; 86.1% (inactive) in assay [5]; 86.1% in assay [6] (setting [9]); 86.1% in assay [6] (setting [10]). Also, the Her2 level in assay [2] is 94% (inactive). The differential viability (reversal) in assay [6] (H69AR cells + 2 uM doxorubicin) was -0.005% (inactive). The inhibition is -4.73% (inactive) in assay [7] and 6.51% (inactive) in assay [8].

These data come from PubChem BioAssay.
